Screening data: PubChem, The Scripps Research Institute Molecular Screening Center
An excerpt weighted towards active compounds, which were near 1.9% of everything screened.
Rin1 Abl inh = inhibitors of human Rin1-Abl protein interaction; P00519+Q13671; TR-FRET Rin1/Abl binding, biochemical; 0.4% of 360,000 active; inhibition, % at 7.35 µM; AID 588664; in the data active = inhibition above about 5%, passing the limit was not always enough
LEDGF integ inh = blocks HIV-1 LEDGF/p75-dependent DNA integration; TR-FRET IN-LEDGF/p75 DNA integration, Eu/Cy5; inhibition, % at 3.7 µM; 0.64% of 370,000 active; AID 743269;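 active = inhibition above the screen-wide mean plus 3 SD, cut at about 13% in these data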;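 also: signal is the Cy5 over europium emission ratio at 671 and 618 nm; 0% = plate median of compound wells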
TDP2 absorb = blocks human TDP2 phosphodiesterase activity; O95551; recombinant TDP2, T5PNP hydrolysis, p-nitrophenol absorbance 415 nm; inhibition, % at 12.8 µM; 0.34% of 370,000 active; AID 720702;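 active = inhibition above the mean of all tested compounds plus 3 SD, set per campaign, cut at about 25% in these data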;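 also: 0% = DMSO with enzyme and 100% = buffer with substrate but no TDP2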
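test system = human TDP2 enzyme | input = TDP2 enzyme at 120 nM final | medium = 50 mM Tris-HCl pH 7.5 with Mg2+, KCl, DTT, BSA | also added = T5PNP substrate, 5 mM | times = 2 h at 37 °C | technique = epi absorbance | benchmarks = high control without enzyme, low control DMSO plus TDP2 | replication = each compound tested once, singlicate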
MBD2 inh = MBD2-methylated oligo binding inhibition. Q9UBB5. TR-FRET, MBD2 binding to methylated oligonucleotide. inhibition, % at 4.4 µM. 0.31% of 370,000 active. AID 686964; in the data active = inhibition above about 13%
UHRF1 MBD2 ctr = blocks human UHRF1 binding to methylated DNA; Q96T88; UHRF1 binding to methylated oligo, TR-FRET; inhibition, % at 4.4 µM; 0.75% of 370,000 active; AID 687016;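 also: UHRF1 SRA domain binding a hemimethylated CpG hairpin DNA probe; 0% = median of test compound wells and 100% = reference inhibitor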
Target sequence (Q96T88 whole entry, looked up, the tested form may be a part): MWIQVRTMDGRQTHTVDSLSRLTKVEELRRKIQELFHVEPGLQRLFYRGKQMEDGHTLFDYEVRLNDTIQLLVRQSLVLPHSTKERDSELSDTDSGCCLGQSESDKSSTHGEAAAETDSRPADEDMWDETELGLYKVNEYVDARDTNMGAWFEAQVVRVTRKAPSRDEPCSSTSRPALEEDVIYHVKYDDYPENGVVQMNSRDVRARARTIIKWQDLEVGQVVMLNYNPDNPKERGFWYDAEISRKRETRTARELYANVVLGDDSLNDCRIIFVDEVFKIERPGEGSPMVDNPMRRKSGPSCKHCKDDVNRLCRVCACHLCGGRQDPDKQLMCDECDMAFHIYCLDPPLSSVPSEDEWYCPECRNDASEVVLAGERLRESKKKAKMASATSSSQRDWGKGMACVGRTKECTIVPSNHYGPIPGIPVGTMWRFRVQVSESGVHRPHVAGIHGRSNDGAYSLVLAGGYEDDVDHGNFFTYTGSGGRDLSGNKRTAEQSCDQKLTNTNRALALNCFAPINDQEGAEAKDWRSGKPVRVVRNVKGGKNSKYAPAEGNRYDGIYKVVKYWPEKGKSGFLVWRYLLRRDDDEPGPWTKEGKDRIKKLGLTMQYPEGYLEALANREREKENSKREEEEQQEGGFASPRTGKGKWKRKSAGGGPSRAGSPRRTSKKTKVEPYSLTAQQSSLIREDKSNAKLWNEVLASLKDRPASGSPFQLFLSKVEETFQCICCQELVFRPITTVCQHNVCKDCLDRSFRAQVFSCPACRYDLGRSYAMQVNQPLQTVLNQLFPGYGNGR
UHRF1 ctr MBD2 = UHRF1 methyl-oligo binding inhibition as MBD2 counter-screen | shares compounds with MBD2 inh | AID 720530 | 25% of 1,000 active | inhibition, % at 4.4 µM | UHRF1 binding to methylated oligonucleotide, TR-FRET;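 also: UHRF1 SRA domain binding a labeled hemimethylated CpG hairpin DNA; 0% = vehicle only and 100% = reference inhibitor with vehicle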
MBD2 DBD conf = confirmation of human MBD2-DBD methylated oligonucleotide binding inhibitors. shares compounds with MBD2 inh. inhibition, % at 4.4 µM. TR-FRET MBD2-DBD binding to methylated oligonucleotide. 26% of 1,000 active; in the data active = inhibition above about 14%
* = called active by the depositor. Rule as the data show it, unless noted: active = inhibition above about 21%; inactive = the rest.

What do the screens show for `COCCNc1ncnc2c1ncn2[C@H]1CN(Cc2ccco2)C[C@@H](CO)O1`?
Rin1 Abl inh: -2; LEDGF integ inh: -2; TDP2 absorb: 2; MBD2 inh: 24*; UHRF1 MBD2 ctr: 0; UHRF1 ctr MBD2: 7; MBD2 DBD conf: 2

Results for COc1cccc(NC(=S)N2CCN(Cc3ccccc3)CC2)c1 ?
Rin1 Abl inh: -1; LEDGF integ inh: 8; TDP2 absorb: -2; MBD2 inh: 17*; UHRF1 MBD2 ctr: -6; UHRF1 ctr MBD2: 4; MBD2 DBD conf: 2

What do the screens show for `COC(=O)c1c(NC(=O)COC(=O)[C@@H](NS(=O)(=O)c2cccc(Cl)c2)C(C)C)sc2c1CCC2`?
Rin1 Abl inh: 0; LEDGF integ inh: 0; TDP2 absorb: -5; MBD2 inh: -5; UHRF1 MBD2 ctr: -1

Results for CCN1CCN(CC(O)COCC2COc3ccccc3O2)CC1 (configuration not stated) ?
Rin1 Abl inh: -1; LEDGF integ inh: -1; TDP2 absorb: 11; MBD2 inh: 16*; UHRF1 MBD2 ctr: 16; UHRF1 ctr MBD2: 6; MBD2 DBD conf: 0

Results for O=C(Nc1ccc(N2CCN(Cc3ccccc3Cl)CC2)cc1)c1cccnc1 ?
Rin1 Abl inh: 0; LEDGF integ inh: -3; TDP2 absorb: 0; MBD2 inh: 15*; UHRF1 MBD2 ctr: 0; UHRF1 ctr MBD2: 6; MBD2 DBD conf: 4

What do the screens show for `N#Cc1cccc(NC(=O)c2cc(C3CCCCN3C(=O)c3ccc4c(c3)CCO4)on2)c1` (configuration not stated)?
Rin1 Abl inh: -1; LEDGF integ inh: -1; TDP2 absorb: -3; MBD2 inh: 53*; UHRF1 MBD2 ctr: 12; UHRF1 ctr MBD2: 4; MBD2 DBD conf: 3

How did CC(=O)c1cc(-c2ccc(F)cc2)n(CCC(=O)NC(C)(C)C)c1C do in these assays?
Rin1 Abl inh: -4; LEDGF integ inh: 15*; TDP2 absorb: -1; MBD2 inh: 36*; UHRF1 MBD2 ctr: 83*; UHRF1 ctr MBD2: 3; MBD2 DBD conf: 1

What do the screens show for `COc1cccc(CNC(=O)CN2CCCc3ccccc32)c1`?
LEDGF integ inh: -5; TDP2 absorb: -4; MBD2 inh: 1; UHRF1 MBD2 ctr: 3

How did CCOc1ccc(NC(=O)NN2C(C)CCCC2C)cc1 (configuration not stated) do in these assays?
Rin1 Abl inh: 3; LEDGF integ inh: 5; TDP2 absorb: -14; MBD2 inh: 102*; UHRF1 MBD2 ctr: -4; UHRF1 ctr MBD2: 7; MBD2 DBD conf: 0

How did Cc1ccc(Cn2cc(CN3[C@H](CC(C)C)COc4cc(Br)ccc4S3(=O)=O)nn2)cc1 do in these assays?
LEDGF integ inh: 2; TDP2 absorb: -12; MBD2 inh: -5; UHRF1 MBD2 ctr: -1

Results for CC1=NN(c2ccccc2)C(=O)/C1=C\N(O)c1ccccc1 ?
Rin1 Abl inh: 0; LEDGF integ inh: 2; TDP2 absorb: 14; MBD2 inh: -1; UHRF1 MBD2 ctr: -8

What do the screens show for `Cn1ncc2c1NC(c1ccc(F)cc1)SCC2=O` (configuration not stated)?
Rin1 Abl inh: 0; LEDGF integ inh: 1; TDP2 absorb: 5; MBD2 inh: 0; UHRF1 MBD2 ctr: -2

What do the screens show for `CC1OC(Nc2ccc(N=Nc3ccccc3)cc2)C(O)C(O)C1O` (configuration not stated)?
Rin1 Abl inh: 1; LEDGF integ inh: -5; TDP2 absorb: -6; MBD2 inh: -7; UHRF1 MBD2 ctr: -3

What do the screens show for `CCN(CC)C(=O)c1cc2c(=O)c3cc(F)ccc3oc2nc1C`?
Rin1 Abl inh: 2; LEDGF integ inh: 2; TDP2 absorb: -6; MBD2 inh: 19*; UHRF1 MBD2 ctr: 1; UHRF1 ctr MBD2: 5; MBD2 DBD conf: 5

What do the screens show for `COc1ccc(C(=O)CSc2nnc(-c3cccnc3)n2-c2ccc(C)cc2)cc1`?
LEDGF integ inh: 0; TDP2 absorb: -4; MBD2 inh: 1; UHRF1 MBD2 ctr: -2

Results for Cc1nonc1N1CCN(Cc2cn[nH]c2-c2ccc(F)cc2F)CC1 ?
Rin1 Abl inh: -1; LEDGF integ inh: -1; TDP2 absorb: 6; MBD2 inh: 2; UHRF1 MBD2 ctr: 0

What do the screens show for `Cc1cc2[nH]c3c4ccccc4nc(C)c3c2cc1C`?
Rin1 Abl inh: -1; LEDGF integ inh: -1; TDP2 absorb: 0; MBD2 inh: 17*; UHRF1 MBD2 ctr: 6; UHRF1 ctr MBD2: 19; MBD2 DBD conf: 33*

How did COc1cccc2c1C(=O)c1c(O)c3c(c(O)c1C2=O)C[C@@](O)(C(C)=O)C[C@@H]3O[C@H]1C[C@H](N)[C@H](O)[C@H](C)O1 do in these assays?
Rin1 Abl inh: -24; LEDGF integ inh: 4; TDP2 absorb: 9; MBD2 inh: 107*; UHRF1 MBD2 ctr: 91*; UHRF1 ctr MBD2: 98*; MBD2 DBD conf: 110*

How did COc1ccc(/C=C\c2nc(O)c([N+](=O)[O-])c(=O)[nH]2)cc1O do in these assays?
Rin1 Abl inh: -3; LEDGF integ inh: 1; TDP2 absorb: 1; MBD2 inh: 39*; UHRF1 MBD2 ctr: -5; UHRF1 ctr MBD2: 12; MBD2 DBD conf: -2

Results for COc1ccccc1N1CCN(C2CCCN(C(=O)CCc3c(C)noc3C)C2)CC1 (configuration not stated) ?
Rin1 Abl inh: -1; LEDGF integ inh: 0; TDP2 absorb: 5; MBD2 inh: -2; UHRF1 MBD2 ctr: 2

Results for CCOC(=O)N1CCN(C(=O)CSc2cc(C)nc3c(-c4ccccc4OC)c(C)nn23)CC1 ?
Rin1 Abl inh: -1; LEDGF integ inh: 1; TDP2 absorb: 3; MBD2 inh: -7; UHRF1 MBD2 ctr: 3

What do the screens show for `CCCN(CC1CC1)C(=O)CN1C(=O)C2CCCCN2C(=O)c2ccccc21` (configuration not stated)?
LEDGF integ inh: 5; TDP2 absorb: 7; MBD2 inh: -5; UHRF1 MBD2 ctr: -1

What do the screens show for `COc1ccc(CNC(=O)CCS(=O)(=O)c2ccc3c(c2)oc(=O)n3C)cc1`?
Rin1 Abl inh: -3; LEDGF integ inh: -1; TDP2 absorb: -14; MBD2 inh: 39*; UHRF1 MBD2 ctr: 1; UHRF1 ctr MBD2: 5; MBD2 DBD conf: 3

What do the screens show for `CCSc1nc(C)nc2sc(C)c(C)c12`?
Rin1 Abl inh: -1; LEDGF integ inh: -1; TDP2 absorb: 6; MBD2 inh: 29*; UHRF1 MBD2 ctr: -1; UHRF1 ctr MBD2: 8; MBD2 DBD conf: 2

Results for O=C(N=c1ccn(-c2nc3ccccc3nc2NS(=O)(=O)c2ccccc2)cc1)c1cccs1 ?
Rin1 Abl inh: 1; LEDGF integ inh: 2; TDP2 absorb: 8; MBD2 inh: 0; UHRF1 MBD2 ctr: 0

Results for CC(C)(C)c1ccc(NC(=O)COC(=O)c2ccc([N+](=O)[O-])s2)cc1 ?
Rin1 Abl inh: -1; LEDGF integ inh: -2; TDP2 absorb: 14; MBD2 inh: -9; UHRF1 MBD2 ctr: -1

Results for CC1Cc2ccccc2N1S(=O)(=O)c1ccc2c(c1)n(C)c(=O)c(=O)n2C (configuration not stated) ?
Rin1 Abl inh: -8; LEDGF integ inh: 4; TDP2 absorb: -9; MBD2 inh: 14*; UHRF1 MBD2 ctr: 4; UHRF1 ctr MBD2: 1; MBD2 DBD conf: 4

What do the screens show for `CC(C)c1ccc(NC(=O)O[C@H]2CC[C@@]34CCCN3C(=O)CCC[C@H]4[C@H]2C)cc1`?
LEDGF integ inh: 4; TDP2 absorb: -9; MBD2 inh: 2; UHRF1 MBD2 ctr: -1
